Measurements as given in publication PMC9020136 (Science (New York, N.Y.), 2022).

How the values were obtained:
Bacilus subtilis = assay: MIC, broth-microdilution method; type: cell-based
bacterial membranes = assay: Membrane permeabilization, influx of viability stain SYTOX Green; type: cell-based, B. subtilis; conditions: concentration twice the MIC value
How it was run: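 Live B. subtilis cells imaged over time by confocal microscopy after exposure to a lethal level of test compound. SYTOX Green was used as a viability stain, with its entry into cells read as membrane permeabilization.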

## (−)-Himastatin [(−)-himastatin (1)]
Bacilus subtilis
  MIC: 1 µg/mL
Bacterial membranes
  time to permeabilization of bacterial membranes: ≤ 30 min
